Paper PMC3351161 (Nucleic Acids Research, 2012)
Where no end group is shown, it is not given here. [ ]: non-standard residue; d: D form. pT = C[C@@H](OP(=O)(O)O)[C@H](N)C(=O)O

Key:
Mdc1 [1] = assay: Peptide pull-down from HeLa nuclear extract; assay type: binding, human; details: peptide coupled to magnetic beads, SDS-PAGE, western blot
RAD50 = assay: Peptide pull-down from HeLa nuclear extract; assay type: binding, human; details: peptide coupled to magnetic beads; band at ∼150 kDa
[2] = system: Mdc1 BRCT domains (M-8 GST-fragment); assay: Phosphopeptide pull-down with GST fragment M-8; assay type: binding, human; details: bacterially expressed GST-fusion
MRE11 = assay: Peptide pull-down from HeLa nuclear extract; assay type: binding, human; details: peptide coupled to magnetic beads; band at ∼80 kDa
[3] = system: Mdc1 FHA domain (M-1 GST-fragment); assay: Phosphopeptide pull-down with GST fragment M-1; assay type: binding, human; details: bacterially expressed GST-fusion
Mdc1 M-1, 1-124 = Mdc1 M-1, 1-124 (UniProt Q14676); assay: peptide pull-down of purified GST fragment; details: reference: unphosphorylated peptide; sites T4
Mdc1 [4] = target: Mdc1 (UniProt Q14676); assay: Strep-Tactin pull-down, SILAC LC-MS/MS; details: reference: wild type FHA fragment; sites T4
Mdc1 (UniProt Q14676), sequence (Q14676 1-154 T4A): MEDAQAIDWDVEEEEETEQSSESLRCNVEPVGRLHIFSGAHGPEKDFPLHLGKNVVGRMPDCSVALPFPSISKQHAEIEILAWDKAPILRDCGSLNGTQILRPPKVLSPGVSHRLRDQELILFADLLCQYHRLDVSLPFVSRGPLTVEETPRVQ

Mdc1 1-800 = Mdc1 1-800 (UniProt Q14676); assay: anti-Flag co-IP, anti-Myc blot; details: reference: wild type; sites T4
Mdc1 FHA domain = Mdc1 FHA domain (UniProt Q14676); assay: ITC; details: reference: non-phosphorylated Thr-4 peptide; sites T4
[5] = target: T1, Mdc1 fragment M-1 (amino acids 1–124), GST fusion (human, UniProt Q14676 1-124); assay: pull-down
T1 sequence (looked up): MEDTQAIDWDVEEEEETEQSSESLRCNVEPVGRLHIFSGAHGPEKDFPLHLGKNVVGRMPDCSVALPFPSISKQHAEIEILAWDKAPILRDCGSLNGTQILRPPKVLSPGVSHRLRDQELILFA

[6] = system: Mdc1–FHA WT and T4A mutant domains; assay: SILAC pull-down, wild-type versus T4A Mdc1–FHA domain after IR; assay type: binding, human; details: IR-treated cells
Outline: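 U2OS cells stably carry a doxycycline-inducible, C-terminally Strep-tagged FHA domain (aa 1–154) or empty plasmid. They are SILAC-labelled (Lys0/Arg0, Lys4/Arg6, Lys8/Arg10) in dialyzed FBS, induced 16 h, then given 10 Gy IR for 30 min. Lysis in pH 7.5 Tris/NP-40 buffer with phosphatase and protease inhibitors, Strep-Tactin capture, pooled eluates on 4–20% SDS-PAGE, in-gel trypsin digestion. Analysis by nano-LC Orbitrap Velos MS and MaxQuant (FDR <1%). Read-out is normalized log2 SILAC ratios; 1:1:1 ratios count as background binders.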

SEC-MALS = target: the molecule itself; assay: SEC-MALS
endogenous Mdc1 = assay: Co-immunoprecipitation of Flag-tagged Mdc1; assay type: cell-based, human; details: 293T cells, with or without IR (10 Gy)
Outline: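 HEK 293T cells in D-MEM with 10% FCS and streptomycin/penicillin were transfected (FuGene 6 or calcium phosphate) with FLAG-tagged human Mdc1 residues 1–800 in pcDNA3.1(+). IR was given in an X-ray cabinet at 5–10 Gy/min. Complexes were captured on anti-FLAG M2 affinity gel and probed for endogenous Mdc1.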

Myc-tagged Mdc1 (1–800) = assay: Co-immunoprecipitation of Flag- and Myc-tagged Mdc1; assay type: cell-based, human; details: transiently transfected 293T cells, anti-Flag IP, anti-Myc immunoblot
Outline: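 Human Mdc1 residues 1–800, C-terminally tagged with HA/FLAG or Myc, in a pcDNA3.1(+) vector. HEK 293T cells grown in D-MEM with 10% FCS and streptomycin/penicillin (100 U/ml). Transfected with FuGene 6 or calcium phosphate. Immunoprecipitation on anti-FLAG M2 affinity gel; Myc-tagged partner detected by immunoblot with rabbit polyclonal c-Myc antibody.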

Molecule: MED[pT]QAIDWDAE[KBtn] [pThr-4 phosphopeptide]
- Mdc1 pulled down from HeLa nuclear extract (Mdc1 [1]): efficiently pulled down
- Mdc1 pulled down from HeLa nuclear extract (Mdc1 [1]; listed as phosphopeptide): pulled down by the phosphopeptide only
- RAD50 pulled down from HeLa nuclear extract (RAD50): pulled down by the phosphopeptide only
- binding of C-terminal BRCT-repeat region GST-fusion [2]: no significant interaction detectable
- MRE11 pulled down from HeLa nuclear extract (MRE11): pulled down by the phosphopeptide only
- binding of FHA domain GST-fusion [3]: bound tightly and specifically

Molecule: Mdc1 1-12 (from UniProt Q14676) pThr-4 peptide
- binding against the reference (Mdc1 M-1, 1-124): stronger

Molecule: Mdc1 1-154 (from UniProt Q14676) T4A FHA fragment
- binding against the reference (Mdc1 [4]): weaker

Molecule: Mdc1 1-800 (from UniProt Q14676) T4A
- binding against the reference (Mdc1 1-800): weaker

Molecule: Mdc1 Thr-4 motif peptide (from UniProt Q14676) pThr-4 peptide
- binding against the reference (Mdc1 FHA domain): stronger

B1: Mdc1 pThr-4 phosphopeptide (first 12 N-terminal residues of human Mdc1, phosphorylated on Thr-4), on magnetic beads (peptide, UniProt Q14676 1-12, looked up)
peptide: MED[pT]QAIDWDVE
- binding result [5]: binds

B2: RNF95: uncharacterized RING-finger domain protein (protein)
chain: MATSAPLRSLEEEVTCSICLDYLRDPVTIDCGHVFCRSCTTDVRPISGSRPVCPLCKKPFKKENIRPVWQLASLVENIERLKVDKGRQPGEVTREQQDAKLCERHREKLHYYCEDDGKLLCVMCRESREHRPHTAVLMEKAAQPHREKILNHLSTLRRDRDKIQGFQAKGEADILAALKKLQDQRQYIVAEFEQGHQFLREREEHLLEQLAKLEQELTEGREKFKSRGVGELARLALVISELEGKAQQPAAELMQDTRDFLNRYPRKKFWVGKPIARVVKKKTGEFSDKLLSLQRGLREFQGKLLRDLEYKTVSVTLDPQSASGYLQLSEDWKCVTYTSLYKSAYLHPQQFDCEPGVLGSKGFTWGKVYWEVEVEREGWSEDEEEGDEEEEGEEEEEEEEAGYGDGYDDWETDEDEESLGDEEEEEEEEEEEVLESCMVGVARDSVKRKGDLSLRPEDGVWALRLSSSGIWANTSPEAELFPALRPRRVGIALDYEGGTVTFTNAESQELIYTFTATFTRRLVPFLWLKWPGTRLLLRP
- interaction with wild-type compared to T4A FHA domain (in words) [6]: significantly increased in the wild-type compared to T4A FHA domain expressing cells

B3: wild-type Mdc1–FHA (27–138) (domain or fragment, human, UniProt Q14676 27-138, looked up)
chain: NVEPVGRLHIFSGAHGPEKDFPLHLGKNVVGRMPDCSVALPFPSISKQHAEIEILAWDKAPILRDCGSLNGTQILRPPKVLSPGVSHRLRDQELILFADLLCQYHRLDVSLP
- stoichiometry N (SEC-MALS): 2

B4: Mdc1 (1–800): tagged N-terminal Mdc1 fragment lacking the BRCT domains (protein)
chain: MEDTQAIDWDVEEEEETEQSSESLRCNVEPVGRLHIFSGAHGPEKDFPLHLGKNVVGRMPDCSVALPFPSISKQHAEIEILAWDKAPILRDCGSLNGTQILRPPKVLSPGVSHRLRDQELILFADLLCQYHRLDVSLPFVSRGPLTVEETPRVQGETQPQRLLLAEDSEEEVDFLSERRMVKKSRTTSSSVIVPESDEEGHSPVLGGLGPPFAFNLNSDTDVEEGQQPATEEASSAARRGATVEAKQSEAEVVTEIQLEKDQPLVKERDNDTKVKRGAGNGVVPAGVILERSQPPGEDSDTDVDDDSRPPGRPAEVHLERAQPFGFIDSDTDAEEERIPATPVVIPMKKRKIFHGVGTRGPGAPGLAHLQESQAGSDTDVEEGKAPQAVPLEKSQASMVINSDTDDEEEVSAALTLAHLKESQPAIWNRDAEEDMPQRVVLLQRSQTTTERDSDTDVEEEELPVENREAVLKDHTKIRALVRAHSEKDQPPFGDSDDSVEADKSSPGIHLERSQASTTVDINTQVEKEVPPGSAIIHIKKHQVSVEGTNQTDVKAVGGPAKLLVVSLEEAWPLHGDCETDAEEGTSLTASVVADVRKSQLPAEGDAGAEWAAAVLKQERAHEVGAQGGPPVAQVEQDLPISRENLTDLVVDTDTLGESTQPQREGAQVPTGREREQHVGGTKDSEDNYGDSEDLDLQATQCFLENQGLEAVQSMEDEPTQAFMLTPPQELGPSHCSFQTTGTLDEPWEVLATQPFCLRESEDSETQPFDTHLEAYGPCLSPPRAIPGDQHPESPVHTEPM
modifications: left off: HA/FLAG on one copy and Myc on the other, C-terminal, kept
- co-immunoprecipitation with endogenous Mdc1 (endogenous Mdc1): exclusively in extracts prepared from IR-treated cells
- interaction of Flag-tagged with Myc-tagged Mdc1 (1–800) (Myc-tagged Mdc1 (1–800)): efficiently interacted
